Bioassay records as filed in PubChem BioAssay.
FLuc stim CS: affects firefly luciferase, flagging false hits in luciferase stimulation screens. P08659. ATPlite luciferase biochemical, luminescence, 10 min; 0 = ATP-free wells, 1 = DMSO control. activation factor at 10 µM. 200,000 tested, under 10 active. AID 1027;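 active = luciferase activation factor, scaled between plate controls, of at least 2 with compound at 10 µM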
Target sequence (P08659 whole entry, looked up): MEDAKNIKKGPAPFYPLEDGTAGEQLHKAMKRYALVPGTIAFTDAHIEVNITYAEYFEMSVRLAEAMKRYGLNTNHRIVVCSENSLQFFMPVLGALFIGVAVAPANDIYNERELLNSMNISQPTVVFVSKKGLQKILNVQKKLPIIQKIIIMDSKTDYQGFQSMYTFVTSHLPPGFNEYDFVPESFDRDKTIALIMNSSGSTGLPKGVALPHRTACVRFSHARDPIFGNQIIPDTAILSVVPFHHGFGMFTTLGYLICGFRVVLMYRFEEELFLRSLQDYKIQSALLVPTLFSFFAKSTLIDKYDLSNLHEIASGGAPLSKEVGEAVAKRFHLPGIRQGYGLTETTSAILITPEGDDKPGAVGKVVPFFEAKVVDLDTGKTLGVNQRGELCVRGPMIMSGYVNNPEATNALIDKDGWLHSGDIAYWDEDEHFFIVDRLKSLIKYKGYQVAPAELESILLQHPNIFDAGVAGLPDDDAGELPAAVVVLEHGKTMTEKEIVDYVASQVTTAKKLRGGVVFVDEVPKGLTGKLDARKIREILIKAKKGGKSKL
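test system = cell-free luciferase reagent | medium = PBS as buffer for the ATP substrate | dosing = test compounds dosed from 2 mM stocks in 100% DMSO | incubation = 10 min at ambient temperature | detection = luminescence measurement of luciferase light output | benchmarks = low control with PBS replacing ATP, high control enzyme plus ATP without compound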
FLuc inh counter: Photinus pyralis luciferase inhibition counter-screen; ATPLite firefly luciferase biochemical luminescence, 10 min; inhibition, % at 10 µM; 200,000 tested, 1.5% active; AID 1006;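 active = inhibition above about 50% when tested at 10 µM, limit read from the data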
APP 5'UTR act: APP 5'UTR luciferase reporter activation. SH-SY5Y APP 5'UTR luciferase reporter, luminescence; zero percent = DMSO vehicle wells. activation, % at 2 µM. 190,000 tested, 1% active. AID 1276;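 active = activation above a set limit, based on mean plus 3 SD of controls, cut at about 140% in these data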
PPC-1+TRAIL kill: PPC-1 cancer cell killing with TRAIL present. AID 1443. 220,000 tested, 0.41% active. PPC-1 cells + TRAIL, ATPLite viability luminescence. cell killing (% activity), % at 4 µM or 5 µM;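 active = cell killing above 50% in the first pass at 4 µM, then a duplicate retest at 5 µM averaging 50% or more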;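 also: plate controls were cells with TRAIL plus DMSO for no effect and medium-only wells lacking cells for full effect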
C8 TRAIL sens: caspase-8 TRAIL sensitization; NB7+C8 cells + TRAIL, ATPlite viability luminescence; AID 624354; inhibition (viability loss, TRAIL sensitization), % at 10 µM; 360,000 tested, 1% active;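 active = compounds causing at least 50% loss of cell viability in the single-dose screen, relative to plate controls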
NF-kB neuron act: NF-kB expression increase, human neuronal cells; NF-kB reporter expression; stronger effect = higher value; AID 1239; fold change at 12.5 µM; 190,000 tested, 1.6% active; in the data active = fold change above about 3.3
* = called active by the depositor; · = not tested or not shown. In the library only some 2.2% were active in any assay of this set; here they are far more common.

SMILES	FLuc stim CS	FLuc inh counter	APP 5'UTR act	PPC-1+TRAIL kill	C8 TRAIL sens	NF-kB neuron act
CC(=O)Oc1ccccc1Cn1c(C)c(C(=O)NCc2ccccc2C(F)(F)F)sc1=O	·	·	·	·	8	·
CCOC(=O)c1sc(Nc2ccccc2Cl)nc1C	·	·	·	-3	-11	·
O=C(NNC(=O)c1cc(OCC(F)(F)F)ccc1OCC(F)(F)F)c1ccc(Cl)c(Cl)c1	1.1	-10	·	5	66*	0.78
O=C(/C=C/[C@H]1O[C@@H](n2ccc(=O)[nH]c2=O)[C@H](O)[C@@H]1O)NCCN1CCOCC1	·	·	·	·	-2	·
COc1cc(NC(=O)C/C(C)=N/NC(=O)c2cccs2)c(OC)cc1Cl	1.1	-6	171*	-3	29	1.3
CCc1nc2ccccc2c(C(=O)OCC(=O)Nc2cccc(S(=O)(=O)N3CCOCC3)c2)c1C	1	-4	4	-2	50*	0.31
COc1cc(/C=N/N=C(N)N)ccc1OCc1ccccc1Cl	1	0	13	43	23	4.3*
O=C(Cc1nc2ccccc2[nH]c1=O)c1ccccc1	0.4	58*	160*	26	42	0.97
CC(C)CSc1nnc2c(n1)[nH]c1ccccc12	0.7	28	130	10	33	4.8*
CC1=NN(c2nc(N)nc(/C(C#N)=C/c3ccc([N+](=O)[O-])o3)n2)C(C)(C)C1	·	·	·	·	79*	·
COc1cccc(CN2CCC2(C)C(=O)Nc2cccc3cccnc23)c1OC (centres undefined)	·	·	·	·	1	·
O=C(NCCc1cccs1)c1ccc(Cl)cc1	·	·	·	13	38	·
O=C(CCl)N1c2ccccc2SCC1c1ccccc1 (centres undefined)	·	·	·	·	83*	·
CSc1nnc(-c2ccccc2SC)o1	1	2	8	5	-6	1.3
Cc1cccc(C)c1N1CCN(C(c2cc3ccccc3o2)c2nnnn2C(C)(C)C)CC1 (centres undefined)	·	·	·	·	22	·
CCOC(=O)c1ccc2c(c1)nc(-c1ccccn1)n2CC	·	·	·	·	56*	·
CC1=NN(c2ccccc2)C(=O)/C1=C\c1cc(C)n(-c2ccccc2)c1C	0.4	63*	50	12	25	0.82
CC1(C(=O)NCc2ccccc2)CN(S(C)(=O)=O)CC(=O)N1CCc1c[nH]c2ccccc12 (centres undefined)	·	·	·	·	-9	·
Cc1cc(C(=O)COC(=O)c2ccc(Cl)c(S(N)(=O)=O)c2)c(C)n1CC1CCCO1 (centres undefined)	·	·	·	·	42	·
c1cncc(-c2nc3cc(Cc4ccc5oc(-c6cccnc6)nc5c4)ccc3o2)c1	1	-5	·	-31	·	·
O=C(CSC(=S)N1CCCC1)c1ccccc1	·	·	·	·	16	·
COc1ccc(-n2nc(C(=O)NCC(=O)N3CCN(c4ccccn4)CC3)c3ccccc3c2=O)cc1	0.3	68*	33	44	29	1
Cc1ccc(C(=O)/C=C\Nc2ccc(C)c(C)c2)cc1	0.7	29	170*	31	31	2.4
CCCc1cc(C(=O)Nc2cc(Br)ccc2O)no1	1	3	23	-2	0	5.5*
O=C1C2C3C=CC(CC3)C2C(=O)N1/N=C/c1c[nH]c2ccccc12 (centres undefined)	0.5	52*	33	25	3	1.8
SMILES	FLuc stim CS	FLuc inh counter	APP 5'UTR act	PPC-1+TRAIL kill	C8 TRAIL sens	NF-kB neuron act
COc1ccc(N=Cc2ccccc2O)cc1	·	·	·	·	-10	·
CN(C)/C=C/C(=O)c1cnc(-c2ccccc2)s1	0.6	39	102	7	12	3.8*
CCOc1ccc(-c2noc(-c3cccnc3)n2)cc1OC	0.8	15	4	14	-1	1.1
Cc1ccc2nc(-c3ccc(Cl)cc3)c(Cc3ccccn3)n2c1	·	·	·	·	9	·
CC(=O)Nc1ccc(-c2csc(Nc3ncccn3)n2)cc1	1	0	141*	-3	8	1.4
CC(/C=N/NC(=O)c1cccnc1)=C\c1ccccc1	0.4	65*	21	37	16	1.8
Cc1cc(C)c(C)c(OCC(=O)O/N=C(\N)c2ccccn2)c1	1	-2	·	30	2	1.4
CCOc1ccc(C(=O)N/N=C/c2ccccc2[N+](=O)[O-])cc1	0.1	89*	140*	52*	76*	2
COc1ccc(NC(=O)C[C@H]2C(=O)N(CCc3ccccc3)C[C@@H]2Cc2ccccc2)cc1	·	·	·	·	18	·
CCOC(=O)c1nn(-c2ccc(F)cc2)cc1O	0.8	24	8	3	7	1.4
CC1(C)Oc2cc3oc(-c4cc(O)cc(O)c4)cc3cc2CC1O (centres undefined)	·	·	·	·	80*	·
O=C(N/N=C/c1ccc([N+](=O)[O-])cc1)c1cc(C2CC2)[nH]n1	·	·	·	·	8	·
O=C(CCN1C(=O)c2ccccc2C1=O)Nc1ccc(-c2nc3ccccc3s2)cc1	0.9	11	136*	1	69*	1.4
CCCCCCCCN1C(=O)[C@H](CC(=O)NCc2cccs2)C[C@@]2(C(=O)OC)CC(C)(C)CC=C12	·	·	·	·	4	·
O=C(Nc1cccnc1)c1cc(-c2ccc(F)cc2)on1	0.5	54*	17	0	-1	1.2
COc1ccc(/C=C/CN2CCC(C(=O)NC(c3ccc(F)cc3)c3ccc4ccccc4n3)CC2)cc1 (centres undefined)	·	·	·	·	23	·
Nc1nc(-c2ccc3c(c2)OCCO3)cs1	0.6	39	24	1	11	2.4
CC(=O)c1cc2c(C)c(C(=O)c3ccccc3)oc2cc1O	0.6	44	156*	20	11	4*
O=C(Nc1nc(OCC(F)(F)F)cnc1/C=C\c1ccccc1)c1ccccc1	·	·	·	·	2	·
C(=N\Nc1ccccn1)/c1ccc(N2CCOCC2)cc1	0.3	74*	115	10	18	4.5*
Cc1ccc(C2=NN=C(NC(=O)CSc3nncn3C)SC2)cc1	0.1	86*	12	1	11	1.8
CCOc1cc(/C=N/Nc2cccc(C(=O)O)c2)ccc1OC(=O)c1ccccc1	1	-3	39	16	7	12*
COc1cccc2c1CCc1c-2nc2ccccc2c1C(=O)O	·	·	·	·	68*	·
O=C1C(Cl)=C(Nc2ccccc2)C(=O)c2ccccc21	1	-1	-96	16	88*	1.5
Cc1ccc(NC2=Nc3ccccc3CC2)cc1	0.6	40	179*	-3	24	3.7*
COc1cccc(NC(=O)CSc2nnc(-c3ccc(C)cc3)o2)c1	1.1	-5	217*	57*	14	2.4
CC(C)n1cnc2c(Nc3cccc(Cl)c3)nc(NCCCO)nc21	·	·	·	28	29	·
